Data published in ChEMBL document CHEMBL4393737, “Synthesis of quinoline derivatives as diabetic II inhibitors and molecular docking studies” (Bioorg Med Chem, 2019).

Experiments:
[1] = Inhibition of Saccharomyces cerevisiae alpha-glucosidase using para-nitrophenyl-alpha-D-glucopyranoside as substrate preincubated for 5 mins followed by substrate addition and measured after 5 mins
In short: (§1)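 Baker's yeast α-glucosidase (EC 3.2.1.20) in 100 mM phosphate buffer, pH 6.8. Compounds came from 5 mg/mL DMSO stocks and were incubated with enzyme for 5 min. p-Nitrophenyl-α-D-glucopyranoside (5 mM solution) was then added and incubated for 5 min, and absorbance read at 405 nm. Blanks with buffer in place of substrate gave background; acarbose served as positive control.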

Saccharomyces cerevisiae = experiment: Inhibition of Saccharomyces cerevisiae alpha-glucosidase using para-nitrophenyl-alpha-D-glucopyranoside as substrate preincubated for 5 mins followed by substrate addition and measured after 5 mins relative to control; parameters: concentration or dose not given beside the values; in short: as §1

O=C(N/N=C\c1ccco1)c1ccc2ncccc2c1
IC50 ([1]; read-out: IC50): 28.6 µM

O=C(N/N=C\c1cccc(F)c1)c1ccc2ncccc2c1
IC50 ([1]; read-out: IC50): 48.2 µM

O=C(N/N=C\c1ccc([N+](=O)[O-])cc1)c1ccc2ncccc2c1
IC50 [1]: Not Active | inhibition (Saccharomyces cerevisiae): < 50%

O=C(N/N=C\c1ccc(O)cc1O)c1ccc2ncccc2c1
IC50 ([1]; read-out: IC50): 14.1 µM

O=C(N/N=C\c1ccc(O)c(O)c1)c1ccc2ncccc2c1
IC50 ([1]; read-out: IC50): 6.2 µM

Cc1cccc(C)c1/C=N\NC(=O)c1ccc2ncccc2c1
IC50 [1]: Not Active | inhibition (Saccharomyces cerevisiae): < 50%

COc1ccc(/C=N\NC(=O)c2ccc3ncccc3c2)cc1
IC50 [1]: Not Active | inhibition (Saccharomyces cerevisiae): < 50%

O=C(N/N=C\c1ccc(O)cc1)c1ccc2ncccc2c1
IC50 ([1]; read-out: IC50): 23.5 µM

COc1cccc(/C=N\NC(=O)c2ccc3ncccc3c2)c1
IC50 [1]: Not Active | inhibition (Saccharomyces cerevisiae): < 50%

COc1ccc(/C=N\NC(=O)c2ccc3ncccc3c2)cc1OC
IC50 [1]: Not Active | inhibition (Saccharomyces cerevisiae): < 50%

O=C(N/N=C\c1ccccn1)c1ccc2ncccc2c1
IC50 ([1]; read-out: IC50): 38.4 µM

O=C(N/N=C\c1ccccc1F)c1ccc2ncccc2c1
IC50 ([1]; read-out: IC50): 7.4 µM

O=C(N/N=C\c1ccncc1)c1ccc2ncccc2c1
IC50 [1]: Not Active | inhibition (Saccharomyces cerevisiae): < 50%

COc1ccc(/C=N\NC(=O)c2ccc3ncccc3c2)c(O)c1
IC50 ([1]; read-out: IC50): 21.6 µM

O=C(N/N=C\c1cc(O)ccc1O)c1ccc2ncccc2c1
IC50 ([1]; read-out: IC50): 12.4 µM

O=C(N/N=C\c1cccs1)c1ccc2ncccc2c1
IC50 ([1]; read-out: IC50): 35.7 µM

O=C(N/N=C\c1cccnc1)c1ccc2ncccc2c1
IC50 [1]: Not Active | inhibition (Saccharomyces cerevisiae): < 50%

O=C(N/N=C\c1ccccc1[N+](=O)[O-])c1ccc2ncccc2c1
IC50 ([1]; read-out: IC50): 37.6 µM

O=C(N/N=C\c1ccccc1O)c1ccc2ncccc2c1
IC50 ([1]; read-out: IC50): 13.2 µM

COc1ccc(O)c(/C=N\NC(=O)c2ccc3ncccc3c2)c1
IC50 ([1]; read-out: IC50): 18.4 µM

O=C(N/N=C\c1cccc(O)c1O)c1ccc2ncccc2c1
IC50 ([1]; read-out: IC50): 9.4 µM

O=C(N/N=C\c1ccc(F)cc1)c1ccc2ncccc2c1
IC50 ([1]; read-out: IC50): 28.9 µM

COc1ccc(/C=N\NC(=O)c2ccc3ncccc3c2)cc1O
IC50 ([1]; read-out: IC50): 14.4 µM

O=C(N/N=C\c1cccc([N+](=O)[O-])c1)c1ccc2ncccc2c1
IC50 [1]: Not Active | inhibition (Saccharomyces cerevisiae): < 50%

O=C(N/N=C\c1cccc(O)c1)c1ccc2ncccc2c1
IC50 ([1]; read-out: IC50): 48.5 µM
